Assay results from ChEMBL document CHEMBL1143913, “Pyrimidinone-peptoid hybrid molecules with distinct effects on molecular chaperone function and cell proliferation” (Bioorg Med Chem, 2008).

Tests used:
[1] = test system: HT-29; assay: Antiproliferative activity against human HT29 cells after 96 hrs by MTS assay; format: functional; details: HT-29, 96 h
Summary of the method: (§1)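 Cells were kept in exponential growth in DMEM with 10% FBS, 1% penicillin and 1% glutamine, seeded at 4,000 per well and grown 48 h, with a time-zero plate counted. They were then exposed for 72 h to DMSO (1 v/v) or a concentration range in quadruplicate. Cell number was read by MTS/N-methylphenazine methylsulfate absorbance at 490 minus 630 nm. GI50 is relative to DMSO over the 72 h or 96 h period, and values above 50 µM are given as >50.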

[2] = test system: Saccharomyces cerevisiae; assay: Inhibition of SV40 T antigen-stimulated Hsp70 ATPase in yeast assessed as ATP hydrolysis relative to control
Summary of the method: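 Yeast Ssa1p was pre-bound to ATP and run as a single-turnover assay with purified SV40 TAg (0.4 µM). Compound (300 µM) or DMSO was added at 60 s, and that time was set to zero. Runs were averaged over multiple experiments, kinetics were fitted, and the value is the fold change in TAg-stimulated ATP hydrolysis versus DMSO.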

[3] = test system: MCF7; assay: Antiproliferative activity against human MCF7 cells after 96 hrs by MTS assay; format: functional; details: MCF7, 96 h; summary of the method: as §1
[4] = test system: Saccharomyces cerevisiae; assay: Inhibition of yeast Hsp70 ATPase assessed as ATP hydrolysis relative to control
Summary of the method: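 Purified yeast Hsp70 (Ssa1p) was pre-bound to ATP and run as a single-turnover assay, so that only the hydrolysis step is measured. Compound (300 µM) or DMSO was added at 0 s, and that time was set to zero. Results from multiple experiments were averaged, kinetics were fitted, and the value is the fold change in hydrolysis versus DMSO.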

[5] = test system: SK-BR-3; assay: Antiproliferative activity against human SK-BR3 cells after 96 hrs by MTS assay; format: functional; details: SK-BR-3, 96 h; summary of the method: as §1
[6] = Binding affinity to Hsp70
[7] = Binding affinity to Hsp90

Compound | GI50 [1] [µM] | Fold change [2] | GI50 [3] [µM] | Fold change [4] | GI50 [5] [µM] | Kd [6] [µM] | Kd [7] [µM] | EC50 ([5]; read-out: ED50 (the source's name)) [µM]
CCCCNC(=O)C(c1ccc(OCC(=O)OC)c(C(=O)OC)c1)N(CCOC)C(=O)CCCCCN1C(=O)NC(c2ccc(-c3ccccc3)cc2)C(C(=O)OCc2ccccc2)=C1C (stereo not drawn) | 3.1 | -1.8 | 7.8 | 1.5 | 8.8 |  |  | 
N=C(N)NCCCCCCC(=O)NC(O)C(=O)NCCCCNCCCN (stereo not drawn) [GUSPERIMUS] |  |  |  |  |  | 4 | 4 | 
CCCCCCN(C(=O)CCCCCN1C(=O)NC(c2ccc(-c3ccccc3)cc2)C(C(=O)OCc2ccccc2)=C1C)C(C(=O)NCCCC)c1ccc(OCC(=O)OC)c(C(=O)OC)c1 (stereo not drawn) | > 50 | -2 | 14.7 | 1.7 | 27 |  |  | 8

Continued, values first:

GI50 [1] [µM] | Fold change [2] | GI50 [3] [µM] | Fold change [4] | GI50 [5] [µM] | Kd [6] [µM] | Kd [7] [µM] | EC50 ([5]; read-out: ED50 (the source's name)) [µM] | Compound
4.8 | -1.1 | 2.4 | 1.1 | 6.5 |  |  |  | CCCCCCN(C(=O)CCCCCN1C(=O)NC(c2ccccc2)C(C(=O)OCc2ccccc2)=C1C)C(C(=O)NCCCC)c1ccc(OCC(=O)OC)c(C(=O)OC)c1 (stereo not drawn)
5.3 | -2.6 | 6.3 | 1.2 | 6.2 |  |  |  | CCCCCCN(C(=O)CCCCCN1C(=O)NC(C2CC2)C(C(=O)OCc2ccccc2)=C1C)C(C(=O)NCCCC)c1ccc(OCC(=O)OC)c(C(=O)OC)c1 (stereo not drawn)
> 50 | -2 | > 50 | 1.1 | > 50 |  |  |  | CC(C)(C)NC(=O)C(c1ccc(I)cc1)N(CCN1CCOCC1)C(=O)CCCNC(=O)c1ccccc1 (stereo not drawn)
